# The source made the active and inactive calls. The calls are words filed in the database; no cut-off is given here.
# Experiments:
# [1] = biological target: T1, 72 kDa type IV collagenase (Homo sapiens, UniProt P08253); experiment: Inhibition of human recombinant MMP2 catalytic domain incubated for 20 mins by fluorimetric assay
# Outline: (§1)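 Diluted recombinant MMP enzyme pre-incubated 20 min at room temperature with varied inhibitor concentrations in 50 mM Tris–HCl, 150 mM NaCl, 5 mM CaCl2, 0.05% Brij-35, pH 7.5; total assay volume 100 µl.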
# Target sequence in this assay (P08253 whole entry, the tested form may be a part): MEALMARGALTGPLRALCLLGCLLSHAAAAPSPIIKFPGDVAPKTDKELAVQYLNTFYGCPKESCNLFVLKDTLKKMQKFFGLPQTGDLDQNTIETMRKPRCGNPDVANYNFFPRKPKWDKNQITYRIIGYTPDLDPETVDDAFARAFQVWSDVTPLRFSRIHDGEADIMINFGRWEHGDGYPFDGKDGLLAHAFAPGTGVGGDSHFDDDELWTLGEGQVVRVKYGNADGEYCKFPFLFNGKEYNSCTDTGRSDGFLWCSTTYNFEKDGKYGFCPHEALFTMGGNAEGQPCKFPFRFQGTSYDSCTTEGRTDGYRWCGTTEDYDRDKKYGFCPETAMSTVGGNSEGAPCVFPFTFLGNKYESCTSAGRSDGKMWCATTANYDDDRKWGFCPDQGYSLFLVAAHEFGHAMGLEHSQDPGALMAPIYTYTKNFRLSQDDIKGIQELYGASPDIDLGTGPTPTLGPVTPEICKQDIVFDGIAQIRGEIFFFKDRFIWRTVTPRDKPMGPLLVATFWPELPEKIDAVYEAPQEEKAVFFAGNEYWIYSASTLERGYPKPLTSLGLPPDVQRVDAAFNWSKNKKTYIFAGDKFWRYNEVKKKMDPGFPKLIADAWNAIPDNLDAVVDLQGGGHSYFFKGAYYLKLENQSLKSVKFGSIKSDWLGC
# Stromelysin-1 [2] = biological target: T2, Stromelysin-1 (Homo sapiens, UniProt P08254); experiment: Inhibition of human recombinant MMP3 catalytic domain incubated for 20 mins by fluorimetric assay; outline: as §1
# T2 sequence (P08254 whole entry, the tested form may be a part): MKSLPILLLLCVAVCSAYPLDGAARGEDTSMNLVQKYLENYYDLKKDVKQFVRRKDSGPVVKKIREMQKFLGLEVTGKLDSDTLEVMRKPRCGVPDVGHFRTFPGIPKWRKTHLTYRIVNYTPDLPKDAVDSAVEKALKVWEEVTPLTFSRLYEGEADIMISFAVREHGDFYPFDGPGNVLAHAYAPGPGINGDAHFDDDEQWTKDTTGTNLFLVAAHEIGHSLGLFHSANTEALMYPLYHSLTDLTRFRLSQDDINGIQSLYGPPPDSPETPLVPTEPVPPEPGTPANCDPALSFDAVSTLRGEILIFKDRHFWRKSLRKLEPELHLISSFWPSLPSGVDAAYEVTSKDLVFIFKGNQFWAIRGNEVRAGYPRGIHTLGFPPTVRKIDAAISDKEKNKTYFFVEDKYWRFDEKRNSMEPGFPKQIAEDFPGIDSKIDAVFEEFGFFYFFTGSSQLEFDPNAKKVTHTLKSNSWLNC
# [3] = biological target: T1, 72 kDa type IV collagenase; experiment: Inhibition of human recombinant MMP2 catalytic domain at 10 uM incubated for 20 mins by fluorimetric assay; outline: as §1
# Target sequence in this assay (P08253 110-660 limits assumed): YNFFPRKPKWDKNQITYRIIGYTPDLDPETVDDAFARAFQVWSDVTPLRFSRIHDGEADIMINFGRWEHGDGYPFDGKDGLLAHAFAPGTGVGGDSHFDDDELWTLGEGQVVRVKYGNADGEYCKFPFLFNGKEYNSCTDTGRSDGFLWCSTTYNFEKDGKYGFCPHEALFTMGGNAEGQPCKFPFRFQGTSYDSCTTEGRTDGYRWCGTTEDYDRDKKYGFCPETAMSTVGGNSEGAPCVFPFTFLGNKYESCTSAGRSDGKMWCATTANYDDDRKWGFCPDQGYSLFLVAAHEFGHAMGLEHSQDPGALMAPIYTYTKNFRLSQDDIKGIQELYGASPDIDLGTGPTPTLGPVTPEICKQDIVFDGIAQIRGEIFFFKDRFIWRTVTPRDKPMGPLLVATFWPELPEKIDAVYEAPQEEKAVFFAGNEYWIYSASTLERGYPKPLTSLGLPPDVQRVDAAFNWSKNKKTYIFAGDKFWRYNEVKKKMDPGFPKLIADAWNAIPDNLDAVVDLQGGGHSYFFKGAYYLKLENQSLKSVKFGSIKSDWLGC
# Stromelysin-1 [4] = biological target: T2, Stromelysin-1; experiment: Inhibition of human recombinant MMP3 catalytic domain at 10 uM incubated for 20 mins by fluorimetric assay; outline: as §1
# Interstitial collagenase = biological target: T3, Interstitial collagenase (Homo sapiens, UniProt P03956); experiment: Inhibition of human recombinant MMP1 catalytic domain incubated for 20 mins by fluorimetric assay; outline: as §1
# T3 sequence (P03956 whole entry): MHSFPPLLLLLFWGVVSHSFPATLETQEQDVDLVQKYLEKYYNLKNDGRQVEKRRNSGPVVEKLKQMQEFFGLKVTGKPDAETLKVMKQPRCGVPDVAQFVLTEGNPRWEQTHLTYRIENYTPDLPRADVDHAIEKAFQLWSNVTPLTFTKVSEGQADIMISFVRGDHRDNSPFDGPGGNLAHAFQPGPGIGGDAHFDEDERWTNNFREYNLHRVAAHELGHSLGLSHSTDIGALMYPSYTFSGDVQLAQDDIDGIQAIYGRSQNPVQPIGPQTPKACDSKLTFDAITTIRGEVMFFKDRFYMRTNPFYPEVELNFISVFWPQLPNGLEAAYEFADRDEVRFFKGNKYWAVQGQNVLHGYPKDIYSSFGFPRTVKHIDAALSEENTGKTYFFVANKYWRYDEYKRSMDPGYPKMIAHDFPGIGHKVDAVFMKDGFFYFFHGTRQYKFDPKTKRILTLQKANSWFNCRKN
# [5] = biological target: T4, Interstitial collagenase (Homo sapiens) (UniProt P03956); experiment: Inhibition of human recombinant MMP1 catalytic domain at 10 uM incubated for 20 mins by fluorimetric assay; outline: as §1
# T4 sequence (whole entry): T3 sequence (P03956 whole entry)
# [6] = biological target: T5, Matrix metalloproteinase-9 (Homo sapiens, UniProt P14780); experiment: Inhibition of human recombinant MMP9 catalytic domain incubated for 20 mins by fluorimetric assay; outline: as §1
# T5 sequence (P14780 whole entry, the tested form may be a part): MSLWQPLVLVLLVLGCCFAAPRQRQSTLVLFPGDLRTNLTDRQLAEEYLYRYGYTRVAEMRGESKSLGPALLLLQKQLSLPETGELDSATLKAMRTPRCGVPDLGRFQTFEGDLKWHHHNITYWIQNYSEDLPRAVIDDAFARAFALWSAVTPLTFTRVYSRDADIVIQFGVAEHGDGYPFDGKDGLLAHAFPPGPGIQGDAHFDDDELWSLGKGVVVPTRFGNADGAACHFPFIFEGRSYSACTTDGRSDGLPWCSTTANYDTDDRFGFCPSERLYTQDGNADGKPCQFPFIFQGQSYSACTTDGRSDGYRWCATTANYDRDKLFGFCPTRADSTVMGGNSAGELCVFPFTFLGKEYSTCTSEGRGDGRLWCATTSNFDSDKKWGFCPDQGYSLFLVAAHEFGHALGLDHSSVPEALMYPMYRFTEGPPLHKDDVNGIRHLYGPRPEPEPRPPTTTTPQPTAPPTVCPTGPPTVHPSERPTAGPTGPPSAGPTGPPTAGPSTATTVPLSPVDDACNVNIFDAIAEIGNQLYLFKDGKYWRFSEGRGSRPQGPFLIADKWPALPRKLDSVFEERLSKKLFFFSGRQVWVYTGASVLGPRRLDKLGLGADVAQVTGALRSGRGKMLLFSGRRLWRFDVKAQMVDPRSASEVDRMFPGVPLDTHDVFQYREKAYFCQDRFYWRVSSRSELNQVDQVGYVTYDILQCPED
# Collagenase 3 [7] = biological target: T6, Collagenase 3 (Homo sapiens, UniProt P45452); experiment: Inhibition of human recombinant MMP13 catalytic domain incubated for 20 mins by fluorimetric assay; outline: as §1
# [8] = biological target: T5, Matrix metalloproteinase-9; experiment: Inhibition of human recombinant MMP9 catalytic domain at 10 uM incubated for 20 mins by fluorimetric assay; outline: as §1
# Collagenase 3 [9] = biological target: T6, Collagenase 3; experiment: Inhibition of human recombinant MMP13 catalytic domain at 10 uM incubated for 20 mins by fluorimetric assay; outline: as §1
# MDA-MB-231 [10] = experiment: Inhibition of cell migration of human MDA-MB-231 cells at 10 uM incubated for 48 hrs by wound healing assay; assay type: functional, cell-based
# Outline: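 MDA-MB-231 monolayer grown overnight to confluence and scratched with a pipette tip. Debris washed off with L15 medium, then cells kept in serum-free L15 with compound (1 and 10 µM) for 48 h. Migration into the wound photographed by phase-contrast microscopy at 0, 24 and 48 h.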
# [11] = biological target: T7, Macrophage metalloelastase (Homo sapiens, UniProt P39900); experiment: Inhibition of human recombinant MMP12 catalytic domain incubated for 20 mins by fluorimetric assay; outline: as §1
# T7 sequence (P39900 whole entry, the tested form may be a part): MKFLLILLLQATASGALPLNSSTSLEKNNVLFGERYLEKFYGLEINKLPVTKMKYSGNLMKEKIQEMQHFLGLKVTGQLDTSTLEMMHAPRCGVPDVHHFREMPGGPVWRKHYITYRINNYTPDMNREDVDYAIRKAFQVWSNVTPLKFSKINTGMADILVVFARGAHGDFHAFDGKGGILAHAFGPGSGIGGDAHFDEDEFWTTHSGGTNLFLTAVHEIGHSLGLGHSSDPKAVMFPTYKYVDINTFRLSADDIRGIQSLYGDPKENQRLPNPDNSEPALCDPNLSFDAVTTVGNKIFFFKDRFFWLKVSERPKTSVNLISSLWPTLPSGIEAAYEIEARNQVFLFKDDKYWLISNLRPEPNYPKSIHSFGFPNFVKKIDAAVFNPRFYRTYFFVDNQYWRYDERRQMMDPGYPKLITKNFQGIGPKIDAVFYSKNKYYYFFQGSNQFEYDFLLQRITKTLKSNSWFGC
# [12] = biological target: T7, Macrophage metalloelastase; experiment: Inhibition of human recombinant MMP12 catalytic domain at 10 uM incubated for 20 mins by fluorimetric assay; outline: as §1
# MDA-MB-231 [13] = experiment: Inhibition of MMP2 protein expression in human MDA-MB-231 cells at 50 uM incubated for 24 hrs by Western blot; assay type: functional, cell-based
# Outline: (§2)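 MDA-MB-231 cells co-incubated with 20 ng/ml TPA and test compound at 50 µM for 24 h, then lysed. Lysates centrifuged 10000g, 10 min, 4 °C, run on 10% SDS–PAGE, transferred to PVDF, blocked overnight at 4 °C in TBST with 5% skim milk. Probed with anti-MMP-2 and anti-MMP-9 antibodies; GAPDH as loading control.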
# MDA-MB-231 [14] = experiment: Inhibition of active MMP9 protein expression in human MDA-MB-231 cells at 50 uM incubated for 24 hrs by Western blot; assay type: functional, cell-based; outline: as §2
# MDA-MB-231 [15] = experiment: Inhibition of pro-MMP9 protein expression in human MDA-MB-231 cells at 50 uM incubated for 24 hrs by Western blot; assay type: functional, cell-based; outline: as §2
# MDA-MB-231 [16] = experiment: Effect on cell proliferation of human MDA-MB-231 cells at 50 uM incubated for 24 hrs; assay type: functional, cell-based
Compound,IC50 [1],IC50 (Stromelysin-1 [2]),inhibition [3],inhibition (Stromelysin-1 [4]),IC50 (Interstitial collagenase),inhibition [5],IC50 [6],IC50 (Collagenase 3 [7]),inhibition [8],inhibition (Collagenase 3 [9]),inhibition (MDA-MB-231 [10]),IC50 [11],inhibition [12],inhibition (MDA-MB-231 [13]),inhibition (MDA-MB-231 [14]),inhibition (MDA-MB-231 [15]),inhibition (MDA-MB-231 [16])
COC(=O)C1(O)CC(O)C(O)C(OC(=O)/C=C/c2ccc(O)c(O)c2)C1 (configuration not stated),64.2 µM,58.8 µM,> 30%,> 30%,–,–,–,–,–,–,–,–,–,–,–,–,–
O=c1c2cc(O)c(O)cc2oc2cc(O)cc(O)c12,–,–,–,–,11.4 µM,> 30%,–,–,–,–,–,–,–,–,–,–,–
O=C1c2c(O)cc(O)cc2O[C@]2(c3ccc(O)cc3)Oc3cc(O)c4c(c3[C@@]12O)O[C@H](c1ccc(O)cc1)CC4 [DAPHNODORIN F],23.3 µM,22.3 µM,> 30%,> 30%,–,–,21.2 µM,13.2 µM,> 30%,> 30%,–,–,–,–,–,–,–
COC(=O)[C@@H](Cc1ccc(O)c(O)c1)OC(=O)/C=C/c1ccc(O)c2c1[C@H](C(=O)OC)[C@@H](c1ccc(O)c(O)c1)O2 [DIMETHYL LITHOSPERMATE],11.6 µM,8.15 µM,> 30%,> 30%,8.23 µM,> 30%,0.99 µM,18.5 µM,> 30%,> 30%,Active,0.67 µM,> 30%,Active,Active,inactive,inactive
CCCCOC(=O)[C@H]1c2c(/C=C/C(=O)O[C@H](Cc3ccc(O)c(O)c3)C(=O)O)ccc(O)c2O[C@@H]1c1ccc(O)c(O)c1,15.5 µM,14.8 µM,> 30%,> 30%,3.25 µM,> 30%,3.46 µM,24.5 µM,> 30%,> 30%,–,1.79 µM,> 30%,–,–,–,–
O=C(c1c(O)cc(O)cc1O)C1c2c(cc(O)c3c2O[C@H](c2ccc(O)cc2)[C@@H](O)C3)OC1c1ccc(O)cc1 (some centres not stated) [DIHYDRODAPHNODORIN B],14.1 µM,25.6 µM,> 30%,> 30%,–,–,10.2 µM,43.5 µM,> 30%,> 30%,–,–,–,–,–,–,–
COc1ccc(S(=O)(=O)N2CC(C)(C)CN(S(=O)(=O)c3ccc(OC)cc3)C2C(=O)NO)cc1,–,0.0286 µM,–,> 30%,–,–,0.0018 µM,–,> 30%,–,–,–,–,–,–,–,–
COc1cc(C[C@@H](CO)[C@H](CO)Cc2ccc(O)c(OC)c2)ccc1O [(+)-SECOISOLARICIRESINOL],–,–,–,–,50.1 µM,> 30%,–,–,–,–,–,–,–,–,–,–,–
COc1cc(C(O)C(CO)Oc2ccc(/C=C\CO)cc2OC)ccc1O (configuration not stated),–,–,–,–,–,–,9.91 µM,–,> 30%,–,–,–,–,–,–,–,–
C[C@@H]1O[C@@H](O[C@@H]2[C@@H](O)[C@H](OCCc3ccc(O)c(O)c3)O[C@H](COC(=O)/C=C/c3ccc(O)c(O)c3)[C@H]2O)[C@H](O)[C@H](O)[C@H]1O [ISOACTEOSIDE],8.96 µM,91.4 µM,> 30%,> 30%,–,–,14.3 µM,11.1 µM,> 30%,> 30%,–,8.22 µM,> 30%,–,–,–,–
O=C1c2c(O)cc(O)cc2O[C@H](c2cc(O)c(O)c(O)c2)[C@@H]1O,11.9 µM,20.3 µM,> 30%,> 30%,–,–,28.8 µM,9.33 µM,> 30%,> 30%,–,1.74 µM,> 30%,–,–,–,–
C[C@]12CCC[C@@](C)(C(=O)O)[C@@H]1CCC1=CC(=O)CC[C@@H]12,33.3 µM,–,> 30%,–,–,–,–,–,–,–,–,–,–,–,–,–,–
O=c1c(O)c(-c2ccc(O)c(O)c2)oc2cc(O)cc(O)c12 [QUERCETIN],6.68 µM,5.57 µM,> 30%,> 30%,–,–,1.61 µM,8.46 µM,> 30%,> 30%,–,10.2 µM,> 30%,–,–,–,–
COC(=O)[C@@H](Cc1ccc(O)c(O)c1)OC(=O)/C=C/c1ccc(O)c(O)c1 [METHYL ROSMARINATE],3.58 µM,28.3 µM,> 30%,> 30%,14.7 µM,> 30%,0.61 µM,29 µM,> 30%,> 30%,–,2.75 µM,> 30%,–,–,–,–
CC(C)CC(=O)OC(C(=O)O)C(C)C (configuration not stated),23.3 µM,38.2 µM,> 30%,> 30%,10.6 µM,> 30%,14.3 µM,42.5 µM,> 30%,> 30%,–,–,–,–,–,–,–
O=C1CCC(O)(CCOC(=O)/C=C/c2ccc(O)c(O)c2)CC1,–,–,–,–,–,–,12.5 µM,–,> 30%,–,–,–,–,–,–,–,–
O=C1c2c(O)cc(O)cc2O[C@H](c2ccc(O)c(O)c2)[C@H]1O,–,–,> 30%,> 30%,–,–,–,–,> 30%,> 30%,–,–,> 30%,–,–,–,–
Oc1cc(O)cc(/C=C/c2ccc(O)cc2O)c1 [OXYRESVERATROL],27.6 µM,–,> 30%,–,–,–,–,–,–,–,–,–,–,–,–,–,–
CNC(=O)C(CCc1ccccc1)NC(=O)C(CC(=O)NO)CC(C)C (configuration not stated),0.0036 µM,–,> 30%,–,0.0041 µM,> 30%,–,0.0064 µM,–,> 30%,–,0.0082 µM,> 30%,–,–,–,–
COC(=O)C1(O)CC(OC(=O)/C=C/c2ccc(O)c(O)c2)C(O)C(OC(=O)/C=C/c2ccc(O)c(O)c2)C1 (configuration not stated) [MACRATHOIN F],3.88 µM,10.4 µM,> 30%,> 30%,16.3 µM,> 30%,11.6 µM,7.62 µM,> 30%,> 30%,–,1.2 µM,> 30%,–,–,–,–
O=c1cc(-c2ccc(O)c(O)c2)oc2cc(O)cc(O)c12 [LUTEOLIN],3.61 µM,16.2 µM,> 30%,> 30%,–,–,5.62 µM,10 µM,> 30%,> 30%,–,0.98 µM,> 30%,–,–,–,–
